Here are results for 24 compounds from ChEMBL document CHEMBL1131599, “Synthesis of C3 heteroatom-substituted azetidinones that display potent cholesterol absorption inhibitory activity” (1998).

Test [1] is described as follows: Percent reduction of liver cholesterol ester levels after po administration of compound in cholesterol fed hamsters at a dose 25 mg/kg/day. In kind it is functional. As to conditions: Cricetulus griseus. The gist of the method:
(§1)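 Cholesterol-fed hamsters received the compound orally once daily for 7 days, with dose expressed as mg/kg/day. Four animals per compound. Values are reported as % inhibition at the given dose, or as an ED50 in mg/kg/day.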

Test [2] is described as follows: Percent reduction of liver cholesterol ester levels after po administration of compound in cholesterol fed hamsters at a dose 1 mg/kg/day. In kind it is functional, Cricetulus griseus. The settings on record: for inhibition in vivo at 1 mg/kg/day: Cricetulus griseus, Liver, po. The gist of the method: (§2)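 Cholesterol-fed hamsters were dosed orally for 7 days, with doses in mg/kg/day. The value is % inhibition at the stated dose, or an ED50 in mg/kg/day, with n = 4 animals per compound.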

Test [3] can be described thus: Percent reduction of liver cholesterol ester levels after po administration of compound in cholesterol fed hamsters at a dose 10 mg/kg/day. The format is functional. As to conditions: Cricetulus griseus. A digest of the protocol:
as §2

Test [4] is described as follows: Ability to inhibit liver cholesterol ester was determined in cholesterol fed hamsters. The format is functional, Cricetulus griseus. A digest of the protocol: as §2
A short description of test [5]: Percent reduction of liver cholesterol ester levels after po administration of compound in cholesterol fed hamsters. The format is functional, Cricetulus griseus. A digest of the protocol:
as §1

The nature of test [6]: Percent reduction of Liver cholesterol ester levels after peroral administration in cholesterol fed hamsters. In kind it is functional, Cricetulus griseus. The gist of the method: as §2
A short description of test [7]: Percent reduction of Liver cholesterol ester levels after peroral administration in cholesterol fed hamsters at a dose 10 mg/kg/day. The settings on record: Cricetulus griseus, route oral. In kind it is functional. A digest of the protocol:
as §2

Test [8] can be described thus: Percent reduction of liver cholesterol ester levels after po administration of compound in cholesterol fed hamsters at a dose 3 mg/kg/day. In kind it is functional. The settings on record: Cricetulus griseus. A digest of the protocol:
as §2

The inhibition in vivo is the change of the read-out against control, counted positive when it falls. `COc1ccc([C@@H]2C(S(=O)(=O)CCc3ccccc3)C(=O)N2c2ccccc2)cc1` (stereo partly specified): the inhibition in vivo at 25 mg/kg/day in test [1] was determined as 54%.

On to `O=C1[C@H]([S+]([O-])CCc2ccccc2)[C@@H](c2ccc(O)cc2)N1c1ccc(F)cc1` (stereo partly specified), for which the inhibition in vivo at 1 mg/kg/day in test [2] was found to be 82%. Besides, in test [3], the inhibition in vivo at 10 mg/kg/day was found to be 56%.

As usually defined, the ED50 is the midpoint of the dose-response relation. A low value points to greater potency. With `COc1ccc([C@@H]2C([S+]([O-])CCc3ccccc3)C(=O)N2c2ccccc2)cc1` (stereo partly specified), it took a dose of 0.59 mg/kg/day to reach the 50% effect level in test [4] (ED50). Besides, the inhibition in vivo at 25 mg/kg/day in test [1] amounted to 97%.

Turning to `COc1ccc([C@@H]2[C@H](SCCc3ccccc3)C(=O)N2c2ccccc2)cc1`, the inhibition in vivo at 10 mg/kg/day in test [3] is 31%.

By Inhibition is commonly meant the drop in the measured response relative to a control, in per cent. High values mean a strong effect, low ones a weak effect. For the compound `COc1ccc([C@@H]2[C@@H]([S+]([O-])CCc3ccccc3)C(=O)N2c2ccccc2)cc1` (stereo in doubt; 27), the Inhibition in test [2] is on record as 82%. The ED50 in test [4] amounted to 0.21 mg/kg/day.

As for `COc1ccc([C@@H]2[C@@H](P(=O)(O)CCc3ccccc3)C(=O)N2c2ccccc2)cc1`, the inhibition in vivo at 25 mg/kg/day in test [1] was found to be 0%.

Turning to `COc1ccc([C@@H]2C(SCCc3ccccc3)C(=O)N2c2ccccc2)cc1` (stereo partly specified), in test [1], the inhibition in vivo at 25 mg/kg/day was 97%.

Take `COc1ccc([C@@H]2[C@@H](CCS(=O)(=O)c3ccccc3)C(=O)N2c2ccccc2)cc1`: the inhibition in vivo at 10 mg/kg/day in test [3] worked out at 23%.

Regarding `O=C1[C@@H]([S+]([O-])CCc2ccccc2)[C@@H](c2ccc(O)cc2)N1c1ccc(F)cc1` (stereo in doubt; 37), the inhibition in vivo at 1 mg/kg/day in test [2] stood at 40%.

In the case of `COc1ccc([C@@H]2[C@@H](SCCc3ccccc3)C(=O)N2c2ccccc2)cc1`, the inhibition in vivo at 1 mg/kg/day in test [2] was determined as 89%. In test [4], the ED50 is 0.13 mg/kg/day.

In turn, `COc1ccc([C@@H]2[C@@H](P(=O)(CCc3ccccc3)OC)C(=O)N2c2ccccc2)cc1` (stereo partly specified) registered an Inhibition in test [5] of 0%.

For `COc1ccc([C@@H]2[C@@H](CC[S+]([O-])c3ccccc3)C(=O)N2c2ccccc2)cc1` (stereo partly specified), the inhibition in vivo at 10 mg/kg/day in test [3] was 21%.

Compound `COc1ccc([C@@H]2[C@@H](CCC(O)c3ccccc3)C(=O)N2c2ccccc2)cc1` (stereo partly specified) showed an ED50 in test [6] of 0.9 mg/kg/day.

Turning to `COc1ccc([C@@H]2[C@@H](CCP(=O)(O)c3ccccc3)C(=O)N2c2ccccc2)cc1`, the inhibition in vivo at 25 mg/kg/day in test [1] amounted to 0%.

For the compound `COc1ccc([C@@H]2[C@@H](CCSc3ccccc3)C(=O)N2c2ccccc2)cc1`, in test [7], the inhibition in vivo at 10 mg/kg/day is 0%.

In turn, `COc1ccc([C@@H]2[C@@H](CCCc3ccccc3)C(=O)N2c2ccc(OC)cc2)cc1` [SCH-48461] yielded an ED50 in test [6] of 2.2 mg/kg/day.

For `O=C1[C@@H](SCCc2ccccc2)[C@@H](c2ccc(O)cc2)N1c1ccc(F)cc1`, the inhibition in vivo at 1 mg/kg/day in test [2] amounted to 0%.

In the case of `COc1ccc([C@@H]2[C@@H](CCP(=O)(OC)c3ccccc3)C(=O)N2c2ccccc2)cc1` (stereo partly specified), the inhibition in vivo at 25 mg/kg/day in test [1] was determined as 0%.

In the case of `COc1ccc([C@H]2C(SCCc3ccccc3)C(=O)N2c2ccccc2)cc1` (stereo partly specified), in test [3], the inhibition in vivo at 10 mg/kg/day was -31%.

Turning to `O=C1[C@H](SCCc2ccccc2)[C@@H](c2ccc(O)cc2)N1c1ccc(F)cc1`, in test [2], the inhibition in vivo at 1 mg/kg/day was 83%.

In test [2], `COc1ccc([C@@H]2[C@@H]([S+]([O-])CCc3ccccc3)C(=O)N2c2ccccc2)cc1` (stereo in doubt; 26) came in with an Inhibition of 58%. In addition, it took a dose of 0.9 mg/kg/day to reach the 50% effect level in test [4] (ED50).

The compound `COc1ccc([C@@H]2[C@H](C(O)CCc3ccccc3)C(=O)N2c2ccccc2)cc1` (stereo partly specified) had an ED50 in test [6] of 0.4 mg/kg/day.

As for `COc1ccc([C@@H]2[C@H]([S+]([O-])CCc3ccccc3)C(=O)N2c2ccccc2)cc1` (stereo partly specified), the inhibition in vivo at 1 mg/kg/day in test [2] was 58%. The compound also came in with an ED50 in test [4] of 0.58 mg/kg/day. For the same compound, in test [8], the inhibition in vivo at 3 mg/kg/day came out at 78%.

As for `O=C1[C@@H]([S+]([O-])CCc2ccccc2)[C@@H](c2ccc(O)cc2)N1c1ccc(F)cc1` (stereo in doubt; 38), the Inhibition in test [2] stood at 42%.
